In PMC6683736 (The Journal of Cell Biology, 2019):

B1: SGEF WT: full-length SGEF 1–871, RhoG-specific GEF, myc- or mNeon-tagged (protein)
chain: MDGESEVDFSSNSITPLWRRRSIPQPHQVLGRSKPRPQSYQSPNGLLITDFPVEDGGTLLAAQIPAQVPTASDSRTVHRSPLLLGAQRRAVANGGTASPEYRAASPRLRRPKSPKLPKAVPGGSPKSPANGAVTLPAPPPPPVLRPPRTPNAPAPCTPEEDLTGLTASPVPSPTANGLAANNDSPGSGSQSGRKAKDPERGLFPGPQKSSSEQKLPLQRLPSQENELLENPSVVLSTNSPAALKVGKQQIIPKSLASEIKISKSNNQNVEPHKRLLKVRSMVEGLGGPLGHAGEESEVDNDVDSPGSLRRGLRSTSYRRAVVSGFDFDSPTSSKKKNRMSQPVLKVVMEDKEKFSSLGRIKKKMLKGQGTFDGEENAVLYQNYKEKALDIDSDEESEPKEQKSDEKIVIHHKPLRSTWSQLSAVKRKGLSQTVSQEERKRQEAIFEVISSEHSYLLSLEILIRMFKNSKELSDTMTKTERHHLFSNITDVCEASKKFFIELEARHQNNIFIDDISDIVEKHTASTFDPYVKYCTNEVYQQRTLQKLLATNPSFKEVLSRIESHEDCRNLPMISFLILPMQRVTRLPLLMDTICQKTPKDSPKYEVCKRALKEVSKLVRLCNEGARKMERTEMMYTINSQLEFKIKPFPLVSSSRWLVKRGELTAYVEDTVLFSRRTSKQQVYFFLFNDVLIITKKKSEESYNVNDYSLRDQLLVESCDNEELNSSPGKNSSTMLYSRQSSASHLFTLTVLSNHANEKVEMLLGAETQSERARWITALGHSSGKPPADRTSLTQVEIVRSFTAKQPDELSLQVADVVLIYQRVSDGWYEGERLRDGERGWFPMECAKEITCQATIDKNVERMGRLLGLETNV
modifications: left off: myc, end not stated, kept

Assays:
SGEF = test: Yeast two-hybrid screen with full-length human SGEF as bait; format: binding; details: mouse kidney cDNA library
Xenopus embryos = test: Junctional localization in gastrula-stage embryos; format: in vivo, Xenopus laevis; details: live confocal, mNeon-tagged
Outline: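 Embryos were microinjected in the animal hemisphere with mRNAs, either at the two-cell stage (each cell twice) or at the four-cell stage (once). They were raised to gastrula stage (10.5–12) and live-imaged by confocal. mNeon-tagged protein was coexpressed with BFP-ZO-1 (tight junction marker) and PLEKHA7-mCherry (adherens junction marker), and the junctional-to-cytosolic intensity ratio was quantified.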

MDCK cells [1] = test: Actomyosin organization by IF; format: cell-based, canine; details: IF, HyVolution
MDCK cells [2] = test: 3D cyst lumen formation in matrigel; format: cell-based, canine
Dlg1 = test: Coimmunoprecipitation of SGEF constructs with GFP-Dlg1, HEK293FT lysates; format: binding, Mouse; details: GFP-trap nanobodies, WB
Outline: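 HEK293FT cells were co-transfected by calcium phosphate; medium was changed at 24 h and cells harvested at 48 h. Lysis was in Tris-HCl pH 7.4, MgCl2, 150 mM NaCl, 1% Triton X-100 and protease inhibitors. Equal protein was incubated with GFP-Trap beads for 1 h at 4°C, washed four times, then immunoblotted with anti-GFP and anti-myc (or anti-His).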

[3] = tested on: Scribble/SGEF/Dlg1 ternary complex; test: Coprecipitation of Scribble with GFP-Dlg1; format: binding; details: HA-Scribble and GFP-Dlg1 coexpressed, IP anti-GFP, HEK293
MDCK cells [4] = test: Protein levels and junctional localization by WB and IF; format: cell-based, canine
Outline: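 Total lysates of confluent control, SGEF-knockdown and WT-rescue MDCK cells were immunoblotted, with tubulin as loading control. For immunofluorescence, cells were fixed in 3.7% paraformaldehyde, permeabilised with 0.1% Triton X-100 and imaged by confocal. Afadin enrichment was scored as the tricellular/bicellular junction intensity ratio (≥200 junctions, at least three fields, two experiments; Mann–Whitney U test).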

MDCK cells [5] = test: Height of MDCK monolayer, confocal XZ; format: cell-based, canine; details: average, n = 50 cells, three independent experiments; Fig. 5 I
Outline: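 Confocal XZ sections of confluent control, SGEF-knockdown and rescue MDCK monolayers were acquired on a Leica SP8. Cells were stained for E-cadherin, β-catenin and nuclei, or for F-actin and Hoechst, and monolayer height was measured.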

RhoG = RhoG activity pulldown; format: cell-based, canine; details: normalized to total RhoG, three independent experiments
Outline: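 Active RhoG was pulled down with GST–ELMO from total lysates of control, SGEF-knockdown and rescue MDCK cells, then immunoblotted with anti-RhoG. Active levels were normalised to total RhoG; mean ± SEM of three independent experiments.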

MDCK cells [6] = test: Apical cell area and axial ratio; format: cell-based, canine; details: major/minor axis aspect ratio
Outline: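 Apical cell area and axial ratio were measured in control, SGEF-knockdown and WT-rescue MDCK monolayers from two fields in each of two independent experiments (n = 100 cells for area, n = 150 for axial ratio). Plots show min-to-max spread.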

MDCK cells [7] = test: Zigzag index of tight junctions; format: cell-based, canine; details: average; 1 = straight line; CTRL 1.24
Scribble = test: Coimmunoprecipitation of SGEF constructs with GFP-Scribble, HEK293FT lysates; format: binding, Human; details: GFP-trap nanobodies, WB

Molecule | potential binding partner for SGEF (SGEF) | localization at apical junctional complex (Xenopus embryos) | actomyosin organization at apical junction (MDCK cells [1]) | cysts with a single lumen (MDCK cells [2]; Fig. 10 D, red and dark green bars, CTRL 65%) [%] | cysts with an open lumen (MDCK cells [2]; Fig. 10 D, red and orange bars, CTRL 100%) [%] | E-cadherin expression in cysts (MDCK cells [2]; IF, 3D cysts) | cysts with multiple open lumens (MDCK cells [2]; matrigel, 4 d) [%] | interaction with Dlg1 (Dlg1) | formation of Scribble/SGEF/Dlg1 ternary complex [3] | β-catenin and p120-catenin localization at cell–cell junctions (MDCK cells [4]; IF) | localization of Scribble and Dlg1 (MDCK cells [4]; IF, rescue of SGEF KD) | cadherin-6 levels (MDCK cells [4]; WB) | E-cadherin level and localization (MDCK cells [4]; WB and IF) | afadin expression levels and localization at AJs (MDCK cells [4]; WB and IF) | cell height (MDCK cells [5]) [µm] | active RhoG level (RhoG) | axial ratio (MDCK cells [6]) | zigzag index (MDCK cells [7]) | interaction with Scribble (Scribble)
Scribble: Scribble polarity protein, 1–1,630 | potential binding partner for SGEF | – | – | – | – | – | – | – | – | – | – | – | – | – | – | – | – | – | –
B1 | – | localized efficiently to the AJC | restored the normal apical and basal actomyosin pattern | 36 | 77 | restored to normal levels | 40 | able to bind efficiently to Dlg1 | Scribble coprecipitated efficiently with Dlg1 | restored to normal | restored the normal localization of both Scribble and Dlg1 | restored to normal levels | restored both the proper expression level and localization of E-cadherin | rescued to normal levels | 5.61 ± 0.16 | returned to normal | could be rescued | 1.16 | confirmed the interaction
